Test results reported in ChEMBL document CHEMBL4177742, “Synthesis and biological evaluation of 4β-(thiazol-2-yl)amino-4'-O-demethyl-4-deoxypodophyllotoxins as topoisomerase-II inhibitors” (Bioorg Med Chem Lett, 2018).
Activity calls are given as the source filed them. The rule behind the calls is not given here.

Tests used:
[1] = tested on: A549; experiment: Cytotoxicity against human A549 cells assessed as reduction in inhibition of cell growth incubated for 48 hrs by MTT assay; type: functional, cell-based; conditions: A549, 48 h
[2] = tested on: HepG2; experiment: Cytotoxicity against human HepG2 cells assessed as reduction in inhibition of cell growth incubated for 48 hrs by MTT assay; type: functional, cell-based; conditions: HepG2, 48 h
[3] = tested on: HeLa; experiment: Cytotoxicity against human HeLa cells assessed as reduction in inhibition of cell growth incubated for 48 hrs by MTT assay; type: functional, cell-based
[4] = tested on: LoVo; experiment: Cytotoxicity against human LoVo cells assessed as reduction in inhibition of cell growth incubated for 48 hrs by MTT assay; type: functional, cell-based
[5] = tested on: WI-38; experiment: Cytotoxicity against human WI38 cells assessed as reduction in inhibition of cell growth incubated for 48 hrs by MTT assay; type: cell-based; conditions: WI-38, 48 h
[6] = tested on: A549; experiment: Inhibition of topoisomerase 2alpha protein expression in human A549 cells at 1 to 10 uM incubated for 12 hrs by Western blotting; type: functional, cell-based
Outline: (§1)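 Topo-IIα and topo-IIβ expression was measured in A549 cells treated 12 h at 1, 5 and 10 μM, with etoposide (5 μM) as a reference treatment.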

[7] = tested on: A549; experiment: Inhibition of topoisomerase 2beta protein expression in human A549 cells at 1 to 10 uM incubated for 12 hrs by Western blotting; type: functional, cell-based; outline: as §1
[8] = target: DNA topoisomerase 2-alpha (Homo sapiens) (UniProt P11388); experiment: Inhibition of topoisomerase 2alpha in human A549 cells assessed as reduction in enzyme-mediated super coliling activity by measuring induction of pBR322 DNA relaxation at 100 uM incubated for 12 hrs by ethidium bromide staining based agarose gel electrophoresis method; type: cell-based
Chain of DNA topoisomerase 2-alpha (Homo sapiens) (P11388 whole entry): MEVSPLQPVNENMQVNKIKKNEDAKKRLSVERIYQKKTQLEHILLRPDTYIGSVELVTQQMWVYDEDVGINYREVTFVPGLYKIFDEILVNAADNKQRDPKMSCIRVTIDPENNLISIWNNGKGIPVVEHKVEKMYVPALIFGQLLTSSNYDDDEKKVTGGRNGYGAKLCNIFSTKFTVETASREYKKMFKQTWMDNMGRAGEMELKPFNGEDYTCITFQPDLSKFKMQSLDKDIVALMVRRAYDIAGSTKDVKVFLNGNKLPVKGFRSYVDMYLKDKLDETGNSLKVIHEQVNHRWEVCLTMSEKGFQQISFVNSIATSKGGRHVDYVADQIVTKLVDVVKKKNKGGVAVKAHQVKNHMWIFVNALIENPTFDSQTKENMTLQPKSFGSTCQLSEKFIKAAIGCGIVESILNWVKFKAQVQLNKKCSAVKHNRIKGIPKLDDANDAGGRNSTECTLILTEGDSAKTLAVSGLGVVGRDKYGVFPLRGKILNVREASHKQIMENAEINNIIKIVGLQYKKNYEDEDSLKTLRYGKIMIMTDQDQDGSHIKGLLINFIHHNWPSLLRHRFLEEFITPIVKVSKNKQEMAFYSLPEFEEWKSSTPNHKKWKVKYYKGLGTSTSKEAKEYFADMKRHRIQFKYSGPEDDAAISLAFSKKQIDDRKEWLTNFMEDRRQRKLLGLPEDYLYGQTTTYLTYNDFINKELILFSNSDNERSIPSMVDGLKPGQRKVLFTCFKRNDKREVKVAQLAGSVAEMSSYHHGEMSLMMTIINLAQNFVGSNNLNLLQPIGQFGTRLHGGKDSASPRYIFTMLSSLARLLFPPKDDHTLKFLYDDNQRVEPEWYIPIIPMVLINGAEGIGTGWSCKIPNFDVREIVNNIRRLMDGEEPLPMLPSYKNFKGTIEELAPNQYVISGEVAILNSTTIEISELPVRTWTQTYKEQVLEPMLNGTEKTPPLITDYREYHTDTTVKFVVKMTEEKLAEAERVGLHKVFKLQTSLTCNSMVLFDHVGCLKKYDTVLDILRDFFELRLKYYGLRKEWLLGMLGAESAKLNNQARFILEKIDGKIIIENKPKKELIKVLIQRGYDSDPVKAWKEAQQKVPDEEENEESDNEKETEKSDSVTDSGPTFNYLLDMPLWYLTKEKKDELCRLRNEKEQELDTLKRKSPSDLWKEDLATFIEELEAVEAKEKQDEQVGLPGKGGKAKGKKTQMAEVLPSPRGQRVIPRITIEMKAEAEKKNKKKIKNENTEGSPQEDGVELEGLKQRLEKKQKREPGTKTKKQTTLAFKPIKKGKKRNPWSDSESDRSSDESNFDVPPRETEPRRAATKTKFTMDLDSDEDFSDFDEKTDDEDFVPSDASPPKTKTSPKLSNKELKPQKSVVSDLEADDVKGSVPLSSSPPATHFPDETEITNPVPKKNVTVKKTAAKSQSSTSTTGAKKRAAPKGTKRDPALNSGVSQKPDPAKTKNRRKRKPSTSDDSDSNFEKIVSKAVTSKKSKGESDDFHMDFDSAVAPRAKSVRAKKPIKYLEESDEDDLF

[9] = tested on: A549; experiment: Induction of DNA double stranded breaks in human A549 cells assessed as increase in gamma-H2Ax level at 1 to 10 uM incubated for 12 hrs by Western blotting; type: functional, cell-based
Outline: (§2)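 A549 cells exposed for 12 h to 1, 5 or 10 μM alongside vehicle and etoposide (5 μM) as a reference. Lysates were probed by western blotting for phospho-H2AX (Ser-139, γH2AX), p73 and phospho-ATM.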

[10] = tested on: A549; experiment: Induction of DNA double stranded breaks in human A549 cells assessed as increase in gamma-H2Ax level at 1 to 5 uM incubated for 12 hrs by DAPI staining based immunofluorescence assay; type: functional, cell-based
Outline: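 A549 cells were treated 12 h with vehicle, 1 μM or 5 μM, then immunostained with anti-γH2AX antibody and counterstained with DAPI. Nuclear γH2AX foci were scored by immunofluorescence as a marker of DNA double-strand breaks.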

[11] = tested on: A549; experiment: Induction of DNA double stranded breaks in human A549 cells assessed as increase in p73 protein levels at 1 to 10 uM incubated for 12 hrs by Western blotting; type: functional, cell-based; outline: as §2
[12] = tested on: A549; experiment: Induction of DNA double stranded breaks in human A549 cells assessed as increase in ATM phosphorylation levels at 1 to 10 uM incubated for 12 hrs by Western blotting; type: functional, cell-based; outline: as §2
[13] = tested on: A549; experiment: Induction of cell cycle arrest in human A549 cells assessed as increase in cyclin B1 protein level at 1 to 10 uM incubated for 12 hrs by Western blotting; type: functional, cell-based
Outline: (§3)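 For G2/M regulators, A549 cells were exposed 12 h to 1, 5 or 10 μM and analysed by western blotting for cyclin B1 and cdc2(p34).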

[14] = tested on: A549; experiment: Induction of cell cycle arrest in human A549 cells assessed as increase in cdc2(p34) protein level at 1 to 10 uM incubated for 12 hrs by Western blotting; type: functional, cell-based; outline: as §3
[15] = tested on: A549; experiment: Induction of cell cycle arrest in human A549 cells assessed as increase in accumulation at G2/M phase at 1 to 5 uM incubated for 12 hrs by propidium iodide staining based FACS analysis
[16] = tested on: A549; experiment: Induction of cell cycle arrest in human A549 cells assessed as reduction in accumulation at G1 phase at 1 to 5 uM incubated for 12 hrs by propidium iodide staining based FACS analysis

| inhibition [8] | SMILES | IC50 [1] | IC50 [2] | IC50 [3] | IC50 [4] | IC50 [5] | inhibition [6] | inhibition [7] | Activity [9] | Activity [10] | Activity [11] | Activity [12] | Activity [13] | Activity [14] | Activity [15] | Activity [16] |
| --- | --- | --- | --- | --- | --- | --- | --- | --- | --- | --- | --- | --- | --- | --- | --- | --- |
| – | COc1cc([C@@H]2c3cc4c(cc3[C@@H](O[C@@H]3O[C@@H]5CO[C@@H](C)O[C@H]5[C@H](O)[C@H]3O)[C@H]3COC(=O)[C@H]23)OCO4)cc(OC)c1O [ETOPOSIDE] | 9.1 µM | 9.2 µM | 11.2 µM | 18.7 µM | 25.7 µM | – | – | – | – | – | – | – | – | – | – |
| Active | COc1cc([C@@H]2c3cc4c(cc3[C@@H](Nc3nc(CC(=O)N5CCN(C6CCCC6)CC5)cs3)[C@H]3COC(=O)[C@H]23)OCO4)cc(OC)c1O | 1.3 µM | 8.5 µM | 4.4 µM | 9.2 µM | 66.7 µM | Dose-dependent effect | Dose-dependent effect | Dose-dependent effect | Active | Dose-dependent effect | Dose-dependent effect | Dose-dependent effect | Dose-dependent effect | Dose-dependent effect | Dose-dependent effect |
| – | COc1cc([C@@H]2c3cc4c(cc3[C@@H](Nc3nc(CC(=O)NC5CC5)cs3)[C@H]3COC(=O)[C@H]23)OCO4)cc(OC)c1O | 11.1 µM | 10.2 µM | 17.2 µM | 19.1 µM | 56 µM | – | – | – | – | – | – | – | – | – | – |
| – | COc1cc([C@@H]2c3cc4c(cc3[C@@H](Nc3nc(CC(=O)NC5CCCC5)cs3)[C@H]3COC(=O)[C@H]23)OCO4)cc(OC)c1O | 9.1 µM | 19.1 µM | 14.1 µM | 21 µM | 29 µM | – | – | – | – | – | – | – | – | – | – |
| – | CCOC(=O)Cc1csc(N[C@@H]2c3cc4c(cc3[C@@H](c3cc(OC)c(O)c(OC)c3)[C@H]3C(=O)OC[C@@H]32)OCO4)n1 | 9.3 µM | 0.12 µM | 12.5 µM | 7 µM | 44.4 µM | – | – | – | – | – | – | – | – | – | – |
| Active | CCOC(=O)c1csc(N[C@@H]2c3cc4c(cc3[C@@H](c3cc(OC)c(O)c(OC)c3)[C@H]3C(=O)OC[C@@H]32)OCO4)n1 | 0.16 µM | 0.13 µM | 5.6 µM | 5 µM | 55.3 µM | Dose-dependent effect | Dose-dependent effect | Dose-dependent effect | Active | Dose-dependent effect | Dose-dependent effect | Dose-dependent effect | Dose-dependent effect | Dose-dependent effect | Dose-dependent effect |
| – | COc1cc([C@@H]2c3cc4c(cc3[C@@H](Nc3nc(CC(=O)N5CCN(C)CC5)cs3)[C@H]3COC(=O)[C@H]23)OCO4)cc(OC)c1O | 22.3 µM | 18.7 µM | 16.5 µM | 27.4 µM | 28.1 µM | – | – | – | – | – | – | – | – | – | – |
| – | COc1cc([C@@H]2c3cc4c(cc3[C@@H](Nc3nc(CC(=O)NC5CCCCC5)cs3)[C@H]3COC(=O)[C@H]23)OCO4)cc(OC)c1O | 9.4 µM | 16.3 µM | 10.7 µM | 19.1 µM | 77.8 µM | – | – | – | – | – | – | – | – | – | – |
| – | COc1cc([C@@H]2c3cc4c(cc3[C@@H](Nc3nc(CC(=O)O)cs3)[C@H]3COC(=O)[C@H]23)OCO4)cc(OC)c1O | 8.3 µM | 9.3 µM | 8.7 µM | 10.3 µM | 42.5 µM | – | – | – | – | – | – | – | – | – | – |
| – | COc1cc([C@@H]2c3cc4c(cc3[C@@H](Nc3nc(CC(=O)N5CCOCC5)cs3)[C@H]3COC(=O)[C@H]23)OCO4)cc(OC)c1O | 18.7 µM | 15.1 µM | 14.8 µM | 37.2 µM | 33.5 µM | – | – | – | – | – | – | – | – | – | – |
